Laboratory results reported in EPA's CvTdb concentration-time database.

Experiments:
Mouse [1] = experiment: concentration in plasma after dosing; conditions: 10 min; dosed: 2-Hydroxy-4-methoxybenzophenone; 50 mg/kg; iv; Female; B6C3F1
Mouse [2] = experiment: concentration in plasma after dosing; conditions: 0.25 h; dosed: 2-Hydroxy-4-methoxybenzophenone; 500 mg/kg; oral; Female; B6C3F1
Mouse [3] = experiment: concentration in plasma after dosing; conditions: 10 min; dosed: 2-Hydroxy-4-methoxybenzophenone; 250 mg/kg; oral; Female; B6C3F1
Rat [4] = experiment: concentration in plasma after dosing; conditions: dosed: 2-Hydroxy-4-methoxybenzophenone, 100 mg/kg, oral, Female, F344
Mouse [5] = experiment: concentration in plasma after dosing; conditions: dosed: 2-Hydroxy-4-methoxybenzophenone, 100 mg/kg, oral, Female, B6C3F1
Mouse [6] = experiment: concentration in plasma after dosing; conditions: 3 h; dosed: 2-Hydroxy-4-methoxybenzophenone; 250 mg/kg; oral; Male; B6C3F1
Rat [7] = experiment: concentration in plasma after dosing; conditions: 2 min; dosed: Methyleugenol; 37 mg/kg; oral; Female; F344/N
Rat [8] = experiment: concentration in plasma after dosing; conditions: dosed: Methyleugenol, 37 mg/kg, oral, Male, F344/N
Rat [9] = experiment: concentration in liver after dosing; conditions: 192 h; dosed: Perfluorohexane-1-sulphonic acid – potassium salt; 16 mg/kg; oral; Female; Harlan Sprague Dawley
Rat [10] = experiment: concentration in liver after dosing; conditions: dosed: Perfluorohexane-1-sulphonic acid – potassium salt, 16 mg/kg, oral
Rat [11] = experiment: concentration in brain after dosing; conditions: 6 h; dosed: Perfluorohexane-1-sulphonic acid – potassium salt; 16 mg/kg; oral; Female; Harlan Sprague Dawley
Rat [12] = experiment: concentration in kidney after dosing; conditions: 528 h; dosed: Perfluorohexane-1-sulphonic acid – potassium salt; 16 mg/kg; oral; Female; F344
Rat [13] = experiment: concentration in kidney after dosing; conditions: 24 h; dosed: Perfluorohexane-1-sulphonic acid – potassium salt; 16 mg/kg; oral; Female; Harlan Sprague Dawley
Rat [14] = experiment: concentration in kidney after dosing; conditions: 3 h; dosed: Perfluorohexane-1-sulphonic acid – potassium salt; 16 mg/kg; oral; Female; Harlan Sprague Dawley
Rat [15] = experiment: concentration in plasma after dosing; conditions: 9 h; dosed: Primidone; 80 mg/kg; oral; Male; F344
Rat [16] = experiment: concentration in plasma after dosing; conditions: 0.25 h; dosed: Primidone; 30 mg/kg; oral; Female; F344
Rat [17] = experiment: concentration in plasma after dosing; conditions: 9 h; dosed: Primidone; 80 mg/kg; oral; Female; F344
Rat [18] = experiment: concentration in plasma after dosing; conditions: 6 h; dosed: Primidone; 80 mg/kg; oral; Male; F344
Rat [19] = experiment: concentration in plasma after dosing; conditions: 3 h; dosed: Primidone; 130 mg/kg; oral; Female; F344
Rat [20] = experiment: concentration in plasma after dosing; conditions: 18 h; dosed: Primidone; 80 mg/kg; oral; Female; F344
Rat [21] = experiment: concentration in plasma after dosing; conditions: 20 h; dosed: Pyridine; 25 mg/kg; oral; Male; F344
Rat [22] = experiment: concentration in brain after dosing; conditions: 3 h; dosed: alpha-Thujone; 25 mg/kg; oral; Male; Harlan Sprague Dawley
Rat [23] = experiment: concentration in brain after dosing; conditions: 5 min; dosed: alpha-Thujone; 50 mg/kg; oral; Female; Harlan Sprague Dawley
Rat [24] = experiment: concentration in brain after dosing; conditions: 0.5 h; dosed: alpha-Thujone; 50 mg/kg; oral; Female; Harlan Sprague Dawley
Rat [25] = experiment: concentration in brain after dosing; conditions: 0.5 h; dosed: alpha-Thujone; 50 mg/kg; oral; Female; Harlan Sprague Dawley; remark: listed apart in the source
Rat [26] = experiment: concentration in brain after dosing; conditions: 2 min; dosed: alpha-Thujone; 50 mg/kg; oral; Male; Harlan Sprague Dawley
Rat [27] = experiment: concentration in plasma after dosing; conditions: 12 h; dosed: alpha-Thujone; 50 mg/kg; oral; Male; Harlan Sprague Dawley
Rat [28] = experiment: concentration in plasma after dosing; conditions: 1.5 h; dosed: alpha-Thujone; 25 mg/kg; oral; Male; Harlan Sprague Dawley
Rat [29] = experiment: concentration in plasma after dosing; conditions: 5 min; dosed: alpha-Thujone; 50 mg/kg; oral; Female; Harlan Sprague Dawley
Rat [30] = experiment: concentration in plasma after dosing; conditions: 3 h; dosed: alpha-Thujone; 50 mg/kg; oral; Female; Harlan Sprague Dawley
human = experiment: concentration in blood after dosing; negative times count back from the end of exposure; conditions: dosed: trichloroethylene, 100 ppm, inhalation, duration: 6 hr, female
In short: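 Data points giving concentration or amount against time came from published in vivo toxicokinetic studies and from two structured collections. PubMed searching, classifier screening and manual review located the studies. Most points were digitised from plot screenshots using WebPlotDigitizer, the rest were copied from tables, and all keep their reported units.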

O=C(c1ccccc1)c1ccc(O)cc1O [2,4-Dihydroxybenzophenone]
Conditions	concentration in plasma [µg/mL]
Mouse [1]	2.27
Mouse [2]	5.48
Mouse [3]	1.29
Mouse [6]	0.316

concentration in plasma [µg/mL]
Conditions	0.25 h	2 h	2.5 min	3 h	4 h	10 min
Mouse [5]	0.303	0.0349	0.068	0.0303	–	0.115
Rat [4]	0.123	–	–	–	0.0774	–

C=CCc1ccc(OC)c(OC)c1 [Methyleugenol]
Conditions	concentration in plasma [µg/mL]
Rat [7]	0.308

Rat [8]
Conditions	concentration in plasma [µg/mL]
0.5 h	0.293
3 h	0.0219

O=S(=O)([O-])C(F)(F)C(F)(F)C(F)(F)C(F)(F)C(F)(F)C(F)(F)F.[K+] [Perfluorohexane-1-sulphonic acid – potassium salt]
Conditions	concentration in brain [ng/g]	concentration in kidney [ng/g]	concentration in liver [ng/g]
Rat [9]	–	–	1660
Rat [11]	1100	–	–
Rat [12]	–	8530	–
Rat [13]	–	22700	–
Rat [14]	–	31500	–

concentration in liver [ng/g], Rat [10]
Conditions	3 h	6 h	12 h	24 h	48 h	96 h	192 h	528 h	1200 h
Female, F344	67800	62400	68600	58000	–	–	47000	27600	–
Female, Harlan Sprague Dawley	49500	49000	33300	26100	14000	6030	1460	–	–
Male, Harlan Sprague Dawley	–	–	–	–	–	–	–	–	14800

CCC1(c2ccccc2)C(=O)NCNC1=O [Primidone]
Conditions	concentration in plasma [µg/mL]
Rat [15]	3
Rat [16]	12.3
Rat [17]	21.6
Rat [18]	13
Rat [19]	50.4
Rat [20]	1.6

c1ccncc1 [Pyridine]
Conditions	concentration in plasma [ng/mL]
Rat [21]	4760

CC(C)[C@]12CC(=O)[C@H](C)[C@H]1C2 [alpha-Thujone]
Conditions	concentration in brain [ng/g]	concentration in plasma [ng/mL]
Rat [22]	176	–
Rat [23]	996	–
Rat [24]	878	–
Rat [25]	865	–
Rat [26]	23.4	–
Rat [27]	–	20
Rat [28]	–	130
Rat [29]	–	201
Rat [30]	–	303

OCC(Cl)(Cl)Cl [trichloroethanol]
human
Conditions	concentration in blood [µg/mL]
0 h	4.61
18 h	4.18
24 h	8.18
42 h	6.26
48 h	11.8
66 h	6.56
72 h	13.1
90 h	5.59
96 h	9.98
160 h	1.57

Conditions	concentration in blood [µg/mL]
human, -6 h, during exposure	0.212
